How the values were obtained:
LNCaP [1] = assay: Cytotoxicity against human LNCaP cells after 5 days by MTT assay; assay type: functional; conditions: 120 h
How it was run: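 LNCaP cells (RPMI 1640, 10% FBS, 1% penicillin/streptomycin, 37 °C, 5% CO2) seeded at 2 × 10^4 cells/well, left to adhere 24 h, then exposed to compounds in DMSO for five days, with compound and medium renewed on day 3. MTT (0.5 mg/mL) added for 2 h, formazan dissolved in DMSO, absorbance read at 560 nm. Triplicate wells, three independent experiments. GI50 from nonlinear regression.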

PC-3 = assay: Cytotoxicity against human PC3 cells after 5 days by MTT assay; assay type: functional; conditions: PC-3, 120 h
How it was run: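 Growth inhibition by MTT assay with absorbance read at 560 nm. Values are means of three independent experiments.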

LNCaP [2] = assay: Down regulation of androgen receptor expression in human LNCaP cells by Western blot analysis; assay type: functional, cell-based
How it was run: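 LNCaP cells cultured in T25 flasks and treated with compounds. Lysates made in 0.1 M Tris, 0.5% Triton X-100 and protease inhibitor, protein measured by Bradford assay, then run on 10% SDS-PAGE. AR detected with monoclonal AR441 (1:500) and HRP anti-mouse secondary (1:2000) by ECL. Signal normalized to β-actin.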

[3] = molecular target: T1, Androgen receptor (Homo sapiens) (UniProt P10275); assay: Displacement of [3H]R1881 from mutated androgen receptor expressed in human LNCaP cells; assay type: cell-based
T1 sequence (whole entry): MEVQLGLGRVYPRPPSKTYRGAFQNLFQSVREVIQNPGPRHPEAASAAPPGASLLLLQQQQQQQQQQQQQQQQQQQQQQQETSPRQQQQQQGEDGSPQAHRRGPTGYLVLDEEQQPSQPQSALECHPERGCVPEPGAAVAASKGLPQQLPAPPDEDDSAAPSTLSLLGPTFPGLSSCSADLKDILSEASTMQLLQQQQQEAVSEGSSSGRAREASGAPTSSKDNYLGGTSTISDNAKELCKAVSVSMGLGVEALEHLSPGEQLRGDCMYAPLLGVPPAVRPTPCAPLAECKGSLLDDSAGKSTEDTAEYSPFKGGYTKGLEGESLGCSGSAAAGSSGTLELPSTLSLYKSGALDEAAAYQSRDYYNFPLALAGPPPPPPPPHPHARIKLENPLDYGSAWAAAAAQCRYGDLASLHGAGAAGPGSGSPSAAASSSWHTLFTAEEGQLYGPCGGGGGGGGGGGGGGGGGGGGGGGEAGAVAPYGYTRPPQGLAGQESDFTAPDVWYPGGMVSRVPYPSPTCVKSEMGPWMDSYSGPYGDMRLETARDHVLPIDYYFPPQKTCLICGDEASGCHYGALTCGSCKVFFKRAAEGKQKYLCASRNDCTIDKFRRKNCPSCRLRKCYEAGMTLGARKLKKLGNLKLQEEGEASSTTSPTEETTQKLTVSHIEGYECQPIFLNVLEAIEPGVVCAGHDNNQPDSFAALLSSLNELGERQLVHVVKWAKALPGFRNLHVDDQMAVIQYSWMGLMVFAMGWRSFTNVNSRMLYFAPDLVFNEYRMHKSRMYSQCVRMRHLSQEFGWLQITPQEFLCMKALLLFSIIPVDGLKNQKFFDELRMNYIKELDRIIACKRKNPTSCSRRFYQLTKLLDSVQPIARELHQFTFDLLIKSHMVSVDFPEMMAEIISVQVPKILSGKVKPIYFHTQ

[4] = molecular target: T1, Androgen receptor (Homo sapiens); assay: Displacement of [3H]R1881 from wild type androgen receptor expressed in human PC3 cells; assay type: cell-based; conditions: PC-3
[5] = molecular target: T1, Androgen receptor (Homo sapiens); assay: Activity at androgen receptor expressed in human LNCaP cells assessed as decrease in dihydrotestosterone-stimulated transcriptional activity at 10 uM after 18 hrs by luciferase reporter gene assay; assay type: cell-based; design: scale not given: the % may be the effect or the level left
How it was run: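 LNCaP cells transiently transfected with the probasin-driven ARR2-Luc reporter, held in steroid-free medium, then given vehicle or compound with or without 5 nM DHT for 18 h before luciferase read-out. Mean of three independent experiments.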

[6] = molecular target: T1, Androgen receptor (Homo sapiens); assay: Displacement of [3H]R1881 from wild type androgen receptor expressed in human PC3 cells at 10 uM; assay type: cell-based; conditions: PC-3
[7] = molecular target: T1, Androgen receptor (Homo sapiens); assay: Displacement of [3H]R1881 from wild type androgen receptor expressed in human PC3 cells at 20 uM; assay type: cell-based; conditions: PC-3

Row | SMILES | GI50 (LNCaP [1]) [µM] | GI50 (PC-3) [µM] | also measured
1 | Cc1ccc(NS(=O)(=O)c2ccc(F)cc2)c(C(=O)O)c1 | 10.7 | > 100 | –
2 | O=S(=O)(Nc1ccccc1)c1ccccc1 [PHENYL(PHENYLSULFONYL)AMINE] | – | > 100 | –
3 | Cc1ccc(NS(=O)(=O)c2ccccc2)c(C(=O)O)c1 | 0.0182 | – | –
4 | Cc1ccc(N(C)S(=O)(=O)c2ccc(C)cc2)cc1 | 89.2 | 44.7 | –
5 | Cc1ccc(NC(=O)c2ccc(C)cc2)cc1 | 55 | 26.9 | –
6 | Cc1ccc(S(=O)(=O)Nc2ccccc2[N+](=O)[O-])cc1 | 0.083 | 50.1 | EC50 (LNCaP [2]): > 150 µM
7 | Cc1ccc(S(=O)(=O)Nc2ccccc2)cc1 | 24 | 38.9 | –
8 | Cc1ccc(C#N)c(NS(=O)(=O)c2ccc(F)cc2)c1 | 30.2 | > 100 | –
9 | Cc1ccc(NS(=O)(=O)c2ccccc2)c([N+](=O)[O-])c1 | 0.00295 | 60.2 | –
10 | Cc1ccc(-c2nnn[nH]2)c(NS(=O)(=O)c2ccc(F)cc2)c1 | > 100 | > 100 | –
11 | Cc1ccc(NCc2ccccc2)cc1 [N-BENZYL-4-METHYLANILINE] | > 100 | 52.4 | –
12 | O=[N+]([O-])c1ccccc1NS(=O)(=O)c1ccccc1 | 0.0148 | 22.9 | –
13 | Cc1ccc(NS(=O)(=O)c2ccccc2)cc1 | 21.3 | 13.8 | –
14 | Cc1ccc(CNc2ccc(C)cc2)cc1 | 19.1 | 29.5 | –
15 | Cc1ccc(NS(=O)(=O)c2ccc(F)cc2)c([N+](=O)[O-])c1 | 0.00234 | 0.85 | Activity [3]: Dose-dependent effect; Activity [4]: Dose-dependent effect; Activity [5]: 50%
16 | Cc1ccc(S(=O)(=O)Nc2ccc(C)cc2[N+](=O)[O-])cc1 | 39.8 | 43.7 | –
17 | Cc1ccc(NS(=O)(=O)c2ccc(C)cc2)cc1 | 0.00145 | 30.2 | EC50 (LNCaP [2]): 150 µM; Activity [3]: Dose-dependent effect; Activity [4]: Dose-dependent effect; Activity [6]: 65%; Activity [7]: 80%; Activity [5]: 80%
